Compound activity deposited in PubChem by Sanford-Burnham Center for Chemical Genomics.
Rows were chosen to be rich in hits. Some 1.9% of all compounds tested hit in one or more screens of this group.
APJ agonist = agonists of human apelin receptor APJ, primary screen, CHO-K1 cells, PathHunter beta-arrestin, luminescence; activation, % at 20 µM; hit rate 0.11% among 330,000; 0% DMSO wells, 100% apelin;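 active = activation more than six SD over the plate average, tested at 20 µM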;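 also: 0% = DMSO alone and 100% = apelin-13 at 10 nM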
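Assay system: CHO-K1 cells stably expressing ProLink-tagged human APJ and arrestin–beta-gal acceptor. Compound dosing: 20 µM single point, 1% DMSO. Times: 16-18 h seeding, 90 min dark compound exposure, 60 min detection. Detection: beta-gal luminescence. Evaluation: APJ–arrestin association signal. Controls: negative DMSO alone, positive Apelin-13 at 10 nM.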
CCR6 antagonist = CCR6 receptor antagonists, primary screen, cell-based, CHO-K1, luminescence, beta-arrestin, uHTS | inhibition, % at 20 µM | CHO-K1 CCR6 PathHunter beta-arrestin, CCL20-stimulated | AID 493098, 2011 | hit rate 0.49% among 340,000;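 active = compounds whose inhibition of the agonist-driven luminescence signal at 20 µM reaches about 50%, limit read from the data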;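 also: cells stimulated with CCL20 at 14 nM final; plate controls were DMSO with CCL20 for no effect and DMSO without agonist for full effect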
EBI2 antag = EBI2 receptor antagonists, beta-arrestin recruitment, primary screen, cell-based, luminescence, 7a,25-OHC stimulation, uHTS. G-protein coupled receptor 183 (Homo sapiens), P32249. 7a,25-OHC stimulated. inhibition, % at 5 µM. hit rate 0.81% among 360,000. AID 651636, 2012; in the data active = inhibition above about 38%;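 also: enzyme fragment complementation signal reports receptor beta-arrestin coupling in cells; 0% = agonist plus DMSO wells and 100% = wells without agonist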
TAG inh = inhibitors of triacylglycerol accumulation, primary screen, cell-based, uHTS, fluorescence, H9c2; AID 651582, 2012; H9c2 cells, Nile Red lipid (TAG) fluorescence; cells loaded with 200 µM oleic acid; hit rate 0.66% among 230,000; inhibition, % at 12.5 µM;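 active = pattern-corrected inhibition of lipid staining of at least 50% with the nuclear-stain viability signal not falling by more than 50%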;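 also: 0% = DMSO wells and 100% = triacsin C control wells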
CXCR6 inh = CXCR6 receptor inhibitors, primary screen, cell-based, beta-arrestin, luminescence, CHO-K1 PathHunter, 1536-well; hit rate 0.36% among 360,000; C-X-C chemokine receptor type 6 (Homo sapiens), O00574; AID 602244, 2012; inhibition, % at 20 µM; in the data active = inhibition above about 34%, passing the limit was not always enough;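 also: antagonist mode with CXCL16 agonist at 10 nM final; 0% = 10 nM CXCL16 with DMSO and 100% = unstimulated wells without agonist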
Target sequence (O00574 whole entry, looked up): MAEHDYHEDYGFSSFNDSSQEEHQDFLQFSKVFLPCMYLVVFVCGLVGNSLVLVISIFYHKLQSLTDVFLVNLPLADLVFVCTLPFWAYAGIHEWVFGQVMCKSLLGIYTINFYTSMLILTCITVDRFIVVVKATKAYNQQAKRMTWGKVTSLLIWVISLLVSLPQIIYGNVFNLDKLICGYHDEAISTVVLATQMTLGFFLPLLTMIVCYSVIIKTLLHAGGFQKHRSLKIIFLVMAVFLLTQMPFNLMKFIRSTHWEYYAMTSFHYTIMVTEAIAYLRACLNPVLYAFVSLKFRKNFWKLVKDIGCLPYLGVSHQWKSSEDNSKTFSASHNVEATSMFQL
APJ antag = antagonists of human apelin receptor APJ, primary screen, CHO-K1 cells, beta-arrestin complementation, luminescence; inhibition, % at 20 µM; hit rate 0.32% among 330,000; P35414;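 active = inhibition above about 40% at 20 µM, limit read from the data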;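 also: cells challenged with 10 nM apelin-13 agonist together with compound; plate controls were apelin-13 plus DMSO wells for no effect and DMSO wells lacking apelin-13 for full effect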
Starred values were filed as active, the others as inactive; · = no result given; ! = a repeat was not active.

SMILES | APJ agonist | CCR6 antagonist | EBI2 antag | TAG inh | CXCR6 inh | APJ antag
CN(C)CCCN(C(=O)c1cc(-c2cccs2)nc2ccccc12)c1nc2ccc(F)cc2s1 | 5.0 | 23.9 | -3.1 | 59.7* | 8.7 | 24.1
O=C1N[C@H](Cc2ccccc2)COC(=O)[C@H](Cc2ccc(F)cc2)CC/C=C/C[C@H]1CC(=O)N(CCO)Cc1ccccc1 | -4.2 | 30.5 | -9.0 | 17.5 | 40.6* | 14.0
COc1cc(C2c3cc4c(cc3CC3COC(=O)N32)OCO4)cc(OC)c1OC (centres undefined) | · | -0.7 | -12.8 | 35.9 | 7.7 | ·
Cc1ccc(C)c(S(=O)(=O)N2CCN(CC(=O)Nc3ccc4c(c3)OCCO4)CC2)c1 | -0.7 | 14.8 | 3.3 | · | -5.6 | -7.0
CCCN(CCC)CCNS(=O)(=O)c1ccc2c(c1)oc(=O)n2C | -0.9 | 118.8* | -0.3 | · | -3.7 | 2.9
CCSC1=NC(C)(C)C=C(/C=C/c2ccc(Cl)cc2Cl)N1 | -8.1 | 66.4* | 12.9 | -7.5 | 19.6 | 12.3
O=C(O)c1ccc(N/N=C/c2ccc(-c3ccccc3Cl)o2)cc1 | -1.3 | 2.7 | -16.9 | 67.6* | -5.5 | -1.4
COc1ccc(C(=O)c2sc3nc(C)cc(-c4cccs4)c3c2N)cc1 | · | -9.4 | 33.1 | · | 4.9 | ·
COc1ccc(OC(=O)N2C/C(=C/c3ccccc3)C(=O)/C(=C\c3ccccc3)C2)cc1 | · | 28.8 | 55.6* | 4.6 | 12.7 | ·
CC(NC(=O)Cn1ncc(Cl)c(Cl)c1=O)C12CC3CC(CC(C3)C1)C2 (centres undefined) | · | 33.2 | 63.3* | · | 32.2 | ·
COC(=O)c1sc(N)c(C(=O)OC)c1CSc1nc2sc3c(c2c(=O)n1C)CCC3 | -10.8 | 49.6 | 37.9 | 15.0 | 52.2* | 6.9
CCCCCCCCCC[N+](C)(C)CC/C=C1/c2ccccc2Sc2ccc(Cl)cc21 | 0.8 | -4.1 | -0.9 | · | 48.8* | 11.7
CC(C)Oc1cc(C(=O)N2CCC(N3CCCCC3)CC2)ccc1Nc1nnc(Cl)c(Nc2ccccc2S(C)(=O)=O)n1 | · | 34.6 | · | · | · | ·
CSC1=NC(C)(C)C=C(/C=C/c2ccc(Cl)cc2Cl)N1 | -1.2 | 16.5 | 14.9 | 11.3 | -2.0 | 21.7
Cc1ccccc1NC(=O)c1ccc(NC(=O)C2CCCO2)cc1 (centres undefined) | 0.6 | -0.6 | -6.5 | · | -8.9 | 3.7
COc1cc(C2C(C#N)=C(N)Oc3cc(N)ccc32)cc(OC)c1OC (centres undefined) | 1.6 | -6.1 | -26.9 | 65.0* | -2.5 | -2.7
COc1ccc(NC(=O)CN2C(=O)/C(=C3\SC(=S)N(CCC(=O)O)C3=O)c3ccccc32)cc1 | 12.0 | 55.2* | -0.9 | -5.9 | 7.6 | -142.2
O=C(CCCOc1ccccc1)N1CCN(S(=O)(=O)c2cccc(F)c2)CC1 | -7.5 | 13.3 | 37.2 | 8.4 | -2.5 | 15.0
COc1ccc(-c2sc3ccccc3c2-c2ccc(OCCN(C)C)cc2)cc1 | -0.8 | 39.8 | -31.2 | 63.1* | -7.6 | 13.3
CSCCC1NC(=O)N(CC(=O)Nc2ccc3c(c2)OCCO3)C1=O (centres undefined) | -3.0 | 6.8 | -2.7 | 2.8 | -3.8 | 1.7
Cc1cc(C)n(-c2nc(SCC(=O)O)c3c4c(sc3n2)COC(C)(C)C4)n1 | -0.1 | 9.7 | 17.9 | 15.1 | -4.7 | -8.1
Cc1ccc(C(C[N+](=O)[O-])c2c(C)[nH]n(-c3ccccc3)c2=O)cc1 (centres undefined) | 3.8 | 24.6 | -1.8 | · | 6.0 | 0.4
O=C1ON=C(c2ccccc2)/C1=C/c1ccccc1 | 3.5 | 8.5 | -5.1 | · | -2.1 | 5.1
O=C(c1cc2cc(F)ccc2[nH]1)N1CCc2ccccc21 | 1.8 | 4.0 | 2.0 | · | -8.2 | 2.7
Cn1cccc1C(C#N)c1cccc(F)c1C#N (centres undefined) | -6.6 | 55.1* | -10.6 | -3.7 | 3.5 | 34.1
COc1ccccc1/C=C1\SC(=S)N(C(C(=O)O)c2ccccc2)C1=O (centres undefined) | 2.5 | 12.5 | 9.4 | -0.7 | 16.8 | 13.4
C[C@H](CO)N1C[C@H](C)[C@@H](CN(C)C(=O)Nc2ccc(F)cc2)Oc2cc(Br)ccc2S1(=O)=O | · | · | 12.2 | 14.0 | -3.7 | ·
Cc1cc(C(=O)CCl)c(C)n1CCc1ccc(Cl)cc1 | 1.8 | -6.2 | 2.7 | 59.0* | -12.6 | 1.4
Cc1cc(C(=O)N/N=C/c2cc(N=Nc3ccccc3)ccc2O)n[nH]1 | · | 60.8* | 8.9 | · | 16.0 | ·
